Common to all, as to format: functional, cell-based
The subject of one test is HL-60. The test is described as follows: Cytotoxic activity against human HL60 cells after 48 hrs by MTT assay. The conditions noted are these: HL-60, 48 h. The method in brief: (§1)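 Cells kept in RPMI1640 or DMEM with 10% FBS, 5% CO2, 37 °C. Adherent lines seeded in 96-well plates and left 12 h to attach; suspension cells (HL-60) seeded at drug addition, 1 × 10^5 cells/mL. Compounds at 0.0625, 0.32, 1.6, 8 and 40 µM in triplicate for 48 h. Viability by MTT; IC50 from growth curves via Reed and Muench method; cisplatin positive control.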
A general note: Formazan colour is commonly taken as a measure of viable cells.

The subject of the next test is SMMC-7721. Put plainly: Cytotoxic activity against human SMMC7721 cells after 48 hrs by MTT assay. The settings on record: SMMC-7721, 48 h. The method in brief:
as §1

The next test deals with A549. The test is described as follows: Cytotoxic activity against human A549 cells after 48 hrs by MTT assay. The settings on record: A549, 48 h. The method, boiled down:
as §1

Another test deals with SK-BR-3. The test is described as follows: Cytotoxic activity against human SK-BR-3 cells after 48 hrs by MTT assay. The conditions noted are these: SK-BR-3, 48 h. The method, boiled down:
as §1

pIC50: −log10 of the molar value.

In the case of `CC[C@]12CCCN3CCc4c(n(c5ccccc45)[C@H](OC)C1)[C@@H]32`, the negative-log IC50 (pIC50) in the test on HL-60, with SMMC-7721, with A549 and in the test with SK-BR-3 was less than 4.40 throughout.
Turning to `CC[C@@]12C=Cn3c4c(c5ccccc53)CCN(CCC1)[C@H]42`, the pIC50 in the test with HL-60, in the test on SMMC-7721, in the test with A549 and in the test on SK-BR-3 was less than 4.40 in each case.
As for `CC[C@@H]1CN2CC[C@]34c5ccccc5-n5c3c(cc(C(N)=O)c5=O)[C@H]1C[C@H]24` [LEUCONICINE A], the pIC50 in the test with HL-60, with SMMC-7721, in the test with A549 and in the test on SK-BR-3 was less than 4.40 in each case.
Regarding `CC[C@@H]1CN2CC[C@]34c5ccccc5-n5c3c(cc(C(=O)OC)c5=O)[C@H]1C[C@H]24` [LEUCONICINE B], the pIC50 with HL-60, with SMMC-7721, with A549 and with SK-BR-3 was less than 4.40 each time.
Consider `CCC1=CN2CC[C@]34c5ccccc5-n5c3c(cc(C(=O)OC)c5=O)[C@H]1C[C@H]24` [MELODININE B], for which the pIC50 with HL-60, in the test with SMMC-7721, in the test on A549 and in the test on SK-BR-3 was less than 4.40 throughout.
Consider `CC[C@@H]1CN2CC[C@]34c5ccccc5-n5c3c(cc(C(=O)O)c5=O)[C@H]1C[C@H]24` [MELODININE C], for which the pIC50 in the test on HL-60, in the test with SMMC-7721, in the test with A549 and in the test on SK-BR-3 was less than 4.40 throughout.
As for `COC(=O)C1=C2Nc3ccccc3[C@]23CCN2CC[C@H]1[C@@]1(O[C@H]1C)[C@@H]23` [MELODININE D], the pIC50 in the test on HL-60, in the test with SMMC-7721, with A549 and with SK-BR-3 was less than 4.40 in each case.
Turning to `CC[C@@]12CCCN3C(=O)C=C4c5ccccc5N(C(=O)CC1)C432` (some centres undefined) [MELODININE E], the pIC50 in the test on HL-60, in the test on SMMC-7721, in the test on A549 and in the test on SK-BR-3 was less than 4.40 in each case.
As for `CC[C@]12CCC[N+]3([O-])CCc4c(n(c5ccccc45)[C@H](OC)C1)[C@H]23` (some centres undefined) [MELODININE F], the pIC50 in the test on HL-60, in the test on SMMC-7721, with A549 and in the test on SK-BR-3 was less than 4.40 throughout.
For the molecule `CC[C@@]12C=Cn3c4c(c5ccccc53)CC[N+]([O-])(CCC1)[C@H]42` (some centres undefined) [MELODININE G], the pIC50 in the test with HL-60, with SMMC-7721, with A549 and in the test on SK-BR-3 was less than 4.40 in each case.
On to `C/C=C(/C=O)[C@@H]1C[C@H]2c3[nH]c4ccccc4c3CCN2C=C1C(=O)OC` [VALLESIACHOTAMINE], for which the pIC50 (commonly the negative decadic logarithm of the IC50, by convention in mol/L) in the test on HL-60 is 5.70; in the test with SMMC-7721, 4.77; in the test with A549 it was 4.59; in the test with SK-BR-3, 4.61.

The values above are taken from ChEMBL document CHEMBL1154869, “Melodinines A-G, monoterpenoid indole alkaloids from Melodinus henryi” (J Nat Prod, 2010).
